Assay results taken from ChEMBL document CHEMBL4145604, “Jizanpeptins, Cyanobacterial Protease Inhibitors from a Symploca sp. Cyanobacterium Collected in the Red Sea” (J Nat Prod, 2018).
Activity calls are given as the source filed them. The rule behind the calls is not given here. *1 amine or outer side, *2 acyl side, *3 side chain or, on linkers, in order; H or OH if unused. Where a SMILES comes first, the peptide text is derived from it. Bridges are numbered along the chain shown (N, C = ends). [ ]: non-standard residue; d: D form. The star is where a group is joined. Ahp(3S,6R)alloIle = CC[C@@H](C)[C@@H](C(=O)[*:2])N1C(=O)[C@@H](N[*:1])CC[C@H]1O; Propanoyl(2R-OMe,3-OSO3H) = CO[C@H](COS(=O)(=O)O)C(=O)*; NMeTyr(3-Br,OMe) = CN[C@@H](Cc1ccc(OC)c(Br)c1)C(=O)O; Cit = NC(=O)NCCC[C@H](N)C(=O)O; Butyryl = CCCC(=O)*

Columns and labels:
[1] = (§1) Inhibition of chymotrypsin (unknown origin) assessed as reduction in conversion of N-benzoyl-L-tyrosine ethyl ester to N-benzoyl-L-tyrosine incubated for 3 mins measured for 30 secs by spectrophotometric method; parameters: species or system Homo sapiens
[2] = species on record: Homo sapiens; test: Selectivity ratio of IC50 for chymotrypsin (unknown origin) to IC50 for trypsin (unknown origin)
[3] = molecular target: Trypsin (Homo sapiens, UniProt P07477+P07478+P35030); test: Inhibition of trypsin (unknown origin) assessed as reduction in conversion of N-benzoyl-L-arginine ethyl ester hydrochloride to N-benzoyl-L-arginine incubated for 5 mins measured for 30 secs by spectrophotometric method; format: protein assay
[4] = system: HeLa; test: Antiproliferative activity against human HeLa cells up to 3 uM after 72 hrs by MTT assay; format: functional, cell-based
[5] = system: NCI-H460; test: Antiproliferative activity against human NCI-H460 cells up to 3 uM after 72 hrs by MTT assay; format: functional, cell-based
In short: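 NCI-H460 cells exposed for 72 h to 30 nM–3 μM compound from DMSO stocks, final DMSO 0.1%; apratoxin A (30 nM) positive control; MTT viability end-point, vehicle-treated cells set as 100%.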

[6] = species on record: Homo sapiens; test: as §1

Row | Structure (SMILES) | IC50 [1] [µM] | Ratio IC50 [2] | IC50 [3] [µM] | Activity [4] | Activity [5] | inhibition [6] | inhibition [3]
1 | CC[C@@H](C)[C@H]1C(=O)N(C)[C@@H](Cc2ccc(OC)c(Br)c2)C(=O)N[C@@H]([C@@H](C)CC)C(=O)O[C@H](C)[C@H](NC(=O)[C@H](NC(=O)[C@@H](COS(=O)(=O)O)OC)C(C)C)C(=O)N[C@@H](CCCNC(=N)N)C(=O)N[C@H]2CC[C@@H](O)N1C2=O | > 10 | 10 to 66 | 0.15 | inactive | inactive | – | –
2 | CC[C@@H](C)[C@H]1C(=O)N(C)[C@@H](Cc2ccc(OC)c(Br)c2)C(=O)N[C@@H]([C@@H](C)CC)C(=O)O[C@H](C)[C@H](NC(=O)[C@H](NC(=O)[C@H](O)COS(=O)(=O)O)C(C)C)C(=O)N[C@@H](CCCCN)C(=O)N[C@H]2CC[C@@H](O)N1C2=O | > 10 | 10 to 66 | 0.16 | inactive | inactive | – | –
3 | CC[C@@H](C)[C@H]1C(=O)N(C)[C@@H](Cc2ccc(OC)c(Br)c2)C(=O)N[C@@H]([C@@H](C)CC)C(=O)O[C@H](C)[C@H](NC(=O)[C@H](NC(=O)[C@@H](COS(=O)(=O)O)OC)C(C)C)C(=O)N[C@@H](CCCCN)C(=O)N[C@H]2CC[C@@H](O)N1C2=O | > 10 | 10 to 66 | 0.19 | inactive | inactive | – | –
4 | CCCC(=O)N[C@H](CCC(N)=O)C(=O)N[C@@H]1C(=O)N[C@@H](CCCNC(N)=O)C(=O)N[C@H]2CC[C@@H](O)N(C2=O)[C@@H]([C@H](C)CC)C(=O)N(C)[C@@H](Cc2ccc(OC)c(Br)c2)C(=O)N[C@@H](C(C)C)C(=O)O[C@@H]1C (Butyryl-[dQ]T[Cit][Ahp(3S,6R)alloIle][NMeTyr(3-Br,OMe)]V; ester 2-C) | – | – | – | – | Active | Active | Active
5 | CC[C@@H](C)[C@H]1C(=O)N(C)[C@@H](Cc2ccc(OC)c(Br)c2)C(=O)N[C@@H]([C@@H](C)CC)C(=O)O[C@H](C)[C@H](NC(=O)[C@@H](NC(=O)[C@@H](COS(=O)(=O)O)OC)[C@@H](C)CC)C(=O)N[C@@H](CCCCN)C(=O)N[C@H]2CC[C@@H](O)N1C2=O ({Propanoyl(2R-OMe,3-OSO3H)}-ITK[Ahp(3S,6R)alloIle][NMeTyr(3-Br,OMe)]I; ester 2-C) | > 10 | 10 to 66 | 1 | inactive | inactive | – | –
6 | CC[C@@H](C)[C@H]1C(=O)N(C)[C@@H](Cc2ccc(OC)c(Br)c2)C(=O)N[C@@H]([C@@H](C)CC)C(=O)O[C@H](C)[C@H](NC(=O)[C@@H](NC(=O)[C@@H](COS(=O)(=O)O)OC)C(C)C)C(=O)N[C@@H](CCCCN)C(=O)N[C@H]2CC[C@@H](O)N1C2=O | 1.4 | 19 | 0.072 | inactive | inactive | – | –
